Data taken from ChEMBL document CHEMBL1154485, “Novel 2-aryl-naphtho[1,2-d]oxazole derivatives as potential PTP-1B inhibitors showing antihyperglycemic activities” (Eur J Med Chem, 2009).

Columns and labels:
Rattus norvegicus [1] = experiment: Antihyperglycemic activity against sucrose-challenged streptozotocin-induced fasted Sprague-Dawley rat assessed as reduction in blood glucose at 100 mg/kg, po administered 30 mins before sucrose challenge measured after 24 hrs post sucrose dose relative to control; format: functional; design: scale not given: the % may be the effect or the level left
In short: (§1)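 Male Sprague Dawley rats, 160 ± 20 g, overnight fasted, given streptozotocin 45 mg/kg i.p. in citrate buffer pH 4.5. Rats at 144-270 mg/dl glucose after 48 h were used, 5-6 per group. Oral dose 100 mg/kg in 1.0% gum acacia, sucrose 2.5 g/kg 30 min later. Glucose read at 30-300 min and 24 h. Activity derived from AUC versus control.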

Mus musculus [2] = species on record: Mus musculus; experiment: Antihyperglycemic activity against C57BL/KsBom db/db type 2 diabetic mouse model assessed as decrease in postprandial blood glucose level on day 6 by OGTT relative to control; format: functional; design: scale not given: the % may be the effect or the level left
In short: (§2)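 Male and female C57BL/KsBom-db mice, 12e18 weeks, 40e50 g, ten used, vehicle 1.0% gum acacia. Day 6 postprandial protocol: glucose read at -0.5 and 0 h, then at 1, 2, 3, 4 and 6 h after dosing. Day 10 OGTT: overnight fast, drug given at -30 min, glucose 3 g/kg at 0 min, glucose read at 30-120 min.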

Mus musculus [3] = species on record: Mus musculus; experiment: Antihyperglycemic activity against C57BL/KsBom db/db type 2 diabetic mouse model assessed as decrease in postprandial blood glucose level on day 3 by OGTT relative to control; format: functional; design: concentration or dose not given beside the values
Rattus norvegicus [4] = experiment: Antihyperglycemic activity against sucrose-challenged streptozotocin-induced fasted Sprague-Dawley rat assessed as reduction in blood glucose at 100 mg/kg, po administered 30 mins before sucrose challenge measured after 5 hrs post sucrose dose relative to control; format: functional; design: scale not given: the % may be the effect or the level left; in short: as §1
[5] = target: T1, Tyrosine-protein phosphatase non-receptor type 1 (Homo sapiens, UniProt P18031); experiment: Inhibition of PTP1B assessed as residual enzyme activity
T1 sequence (P18031 whole entry): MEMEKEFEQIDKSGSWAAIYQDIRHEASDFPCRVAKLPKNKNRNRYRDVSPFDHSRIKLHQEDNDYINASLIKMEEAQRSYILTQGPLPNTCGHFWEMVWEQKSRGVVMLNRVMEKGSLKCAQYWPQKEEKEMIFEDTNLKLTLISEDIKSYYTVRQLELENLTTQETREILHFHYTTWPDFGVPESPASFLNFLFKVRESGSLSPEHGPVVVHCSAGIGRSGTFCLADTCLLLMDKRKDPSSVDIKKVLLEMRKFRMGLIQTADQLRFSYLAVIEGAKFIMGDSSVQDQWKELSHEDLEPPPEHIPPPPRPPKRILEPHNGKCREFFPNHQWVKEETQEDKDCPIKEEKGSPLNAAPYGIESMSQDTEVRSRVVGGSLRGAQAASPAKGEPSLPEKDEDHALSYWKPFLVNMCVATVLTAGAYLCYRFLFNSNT
In short: (§3)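 PTP-1B pre-incubated 10 min with compound, with or without 0.01% Triton X-100. Reaction: 10 mM pNPP in 50 mM HEPES pH 7.0 with 1 mM DTT and 2 mM EDTA, 30 min at 37 °C. Stopped with 0.1 N NaOH, p-nitrophenolate read at 410 nm (ε 1.78×10⁴ M⁻¹cm⁻¹). Single-concentration screen was the mean of three independent sets. Sodium orthovanadate served as standard.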

Mus musculus [6] = experiment: Antidyslipidemic activity in C57BL/KsBom db/db diabetic mouse assessed as reduction in plasma triglyceride level at 100 mg/kg, po; format: functional; design: scale not given: the % may be the effect or the level left
In short: (§4)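 Male and female C57BL/KsBom-db mice, 12e18 weeks, 40e50 g, ten per experiment, housed by sex at 23 °C on a 12/12 h cycle. Test drug given orally at 100 mg/kg in gum acacia (1.0%); vehicle controls received gum acacia only. Dosing ran 10 days. Effects on triglyceride, cholesterol and HDL are reported as % change.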

Rattus norvegicus [7] = experiment: Antihyperglycemic activity against sucrose-loaded Charles-Foster Wistar albino rat assessed as reduction in blood glucose at 100 mg/kg, po administered 30 mins before sucrose challenge relative to control; format: functional; design: scale not given: the % may be the effect or the level left
In short: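 Male Charles Foster/Wistar rats, 160 ± 20 g, fasted 16 h, selected at 60e80 mg/dl glucose, groups of 5-6. Compound given orally at 100 mg/kg in 1.0% gum acacia; sucrose 10.0 g/kg orally 30 min later. Glucose read by glucometer at 30-120 min. Percent activity derived from AUC versus vehicle.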

Mus musculus [8] = species on record: Mus musculus; experiment: Antihyperglycemic activity against C57BL/KsBom db/db type 2 diabetic mouse model assessed as decrease in postprandial blood glucose level on day 10 by OGTT relative to control; format: functional; design: scale not given: the % may be the effect or the level left; in short: as §2
[9] = target: T1, Tyrosine-protein phosphatase non-receptor type 1; experiment: Inhibition of PTP1B assessed as residual enzyme activity in presence of Triton X-100; in short: as §3
Mus musculus [10] = experiment: Antidyslipidemic activity in C57BL/KsBom db/db diabetic mouse assessed as reduction in plasma cholesterol level at 100 mg/kg, po; format: functional; design: scale not given: the % may be the effect or the level left; in short: as §4
Mus musculus [11] = experiment: Antidyslipidemic activity in C57BL/KsBom db/db diabetic mouse assessed as increase in high-density lipoprotein cholesterol level at 100 mg/kg, po; format: functional; in short: as §4

Compound	Activity (Rattus norvegicus [1]) [%]	Activity (Mus musculus [3]) [%]	Activity (Rattus norvegicus [4]) [%]	IC50 [5] [µM]	Ki [5] [µM]	Activity (Rattus norvegicus [7]) [%]	IC50 [9] [µM]	Ki [9] [µM]	further results
CCCCN(C)CCOc1ccc(-c2nc3c(ccc4ccccc43)o2)cc1	18.7	22.3	17.4	2.5	44.4	35.3	2.52	41	Activity (Mus musculus [2]): 22.4%; Activity (Mus musculus [6]): 7.5%; Activity (Mus musculus [8]): 24.1%; Activity (Mus musculus [10]): 12.2%; Activity (Mus musculus [11]): 1.3%
CN(C)CCCOc1ccc(-c2nc3c(ccc4ccccc43)o2)cc1	20.3	16.7	15.6	3.5	34.1	25.2	3.52	36.3	–
CN(C)C(=N)NC(=N)N [METFORMIN]	20.2	11.2	–	–	–	12.9	–	–	–
c1ccc2c(c1)ccc1oc(-c3ccc(OCCN4CCCCC4)cc3)nc12	15.7	10.4	16.4	1.9	27.5	26.9	1.86	27.1	–
CCN(CC)CCOc1ccc(-c2nc3c(ccc4ccccc43)o2)cc1	9.7	–	11.4	4.6	35	21.7	4.55	35.5	–
COc1ccc(Cl)cc1C(=O)NCCc1ccc(S(=O)(=O)NC(=O)NC2CCCCC2)cc1 [GLYBURIDE]	–	13.6	32.8	–	–	33.9	–	–	–
Cc1ccc(S(=O)(=O)NC(=O)NN2CC3CCCC3C2)cc1 (configuration not stated) [GLICLAZIDE]	–	17.4	27.7	–	–	44.8	–	–	–
c1ccc2c(c1)ccc1oc(-c3ccc(OCCN4CCCC4)cc3)nc12	–	–	–	5.71	34.2	8.7	5.7	37	–
ClCCCOc1ccc(-c2nc3c(ccc4ccccc43)o2)cc1	–	–	–	–	–	7.4	–	–	–
O=C(O)COc1ccc(-c2nc3c(ccc4ccccc43)o2)cc1	–	–	–	–	–	4.6	–	–	–
CCOC(=O)CCCOc1ccc(-c2nc3c(ccc4ccccc43)o2)cc1	–	–	–	–	–	9.5	–	–	–
O=C(O)CCCOc1ccc(-c2nc3c(ccc4ccccc43)o2)cc1	–	–	–	–	–	5.8	–	–	–
Oc1ccc(-c2nc3c(ccc4ccccc43)o2)cc1	–	–	–	–	–	10.8	–	–	–
CC(=O)Oc1ccc(-c2nc3c(ccc4ccccc43)o2)cc1	–	–	–	–	–	16.8	–	–	–
COc1ccc(NCCCOc2ccc(-c3nc4c(ccc5ccccc54)o3)cc2)cc1	–	–	–	–	–	11.8	–	–	–
CCCCN(C)CCCOc1ccc(-c2nc3c(ccc4ccccc43)o2)cc1	9.2	–	7.8	–	–	14.7	–	–	–
CCCCCCCCNCCCOc1ccc(-c2nc3c(ccc4ccccc43)o2)cc1	–	–	–	–	–	15	–	–	–
CN(C)CCOc1ccc(-c2nc3c(ccc4ccccc43)o2)cc1	25.7	18.9	27.9	3.51	25.1	35.9	3.56	28.7	Activity (Mus musculus [2]): 21.4%; Activity (Mus musculus [6]): 10.5%; Activity (Mus musculus [8]): 23.6%; Activity (Mus musculus [10]): 17.6%; Activity (Mus musculus [11]): 3%
CCN(CC)CCCOc1ccc(-c2nc3c(ccc4ccccc43)o2)cc1	13.6	10.8	11.5	3.4	40.5	20.5	3.36	41	–
c1ccc2c(c1)ccc1oc(-c3ccc(OCCCN4CCCC4)cc3)nc12	12.9	–	12.6	–	–	17.2	–	–	–
CCOC(=O)COc1ccc(-c2nc3c(ccc4ccccc43)o2)cc1	–	–	–	–	–	11.4	–	–	–
c1ccc2c(c1)ccc1oc(-c3ccc(OCCCN4CCCCC4)cc3)nc12	11.2	–	13.4	–	–	25	–	–	–
Cc1ccc(NCCCOc2ccc(-c3nc4c(ccc5ccccc54)o3)cc2)cc1	15.2	–	14.6	–	–	17.2	–	–	–
